This note sets out measurements from ChEMBL document CHEMBL2163220 (J Med Chem, 2012).

Substitutions are numbered along the chain they refer to. Calls of active or inactive are those of the source. No cut-off for these calls is given here.

In experiment [1] the target is T1, Androgen receptor (Homo sapiens) (UniProt P10275).
T1 sequence (whole entry): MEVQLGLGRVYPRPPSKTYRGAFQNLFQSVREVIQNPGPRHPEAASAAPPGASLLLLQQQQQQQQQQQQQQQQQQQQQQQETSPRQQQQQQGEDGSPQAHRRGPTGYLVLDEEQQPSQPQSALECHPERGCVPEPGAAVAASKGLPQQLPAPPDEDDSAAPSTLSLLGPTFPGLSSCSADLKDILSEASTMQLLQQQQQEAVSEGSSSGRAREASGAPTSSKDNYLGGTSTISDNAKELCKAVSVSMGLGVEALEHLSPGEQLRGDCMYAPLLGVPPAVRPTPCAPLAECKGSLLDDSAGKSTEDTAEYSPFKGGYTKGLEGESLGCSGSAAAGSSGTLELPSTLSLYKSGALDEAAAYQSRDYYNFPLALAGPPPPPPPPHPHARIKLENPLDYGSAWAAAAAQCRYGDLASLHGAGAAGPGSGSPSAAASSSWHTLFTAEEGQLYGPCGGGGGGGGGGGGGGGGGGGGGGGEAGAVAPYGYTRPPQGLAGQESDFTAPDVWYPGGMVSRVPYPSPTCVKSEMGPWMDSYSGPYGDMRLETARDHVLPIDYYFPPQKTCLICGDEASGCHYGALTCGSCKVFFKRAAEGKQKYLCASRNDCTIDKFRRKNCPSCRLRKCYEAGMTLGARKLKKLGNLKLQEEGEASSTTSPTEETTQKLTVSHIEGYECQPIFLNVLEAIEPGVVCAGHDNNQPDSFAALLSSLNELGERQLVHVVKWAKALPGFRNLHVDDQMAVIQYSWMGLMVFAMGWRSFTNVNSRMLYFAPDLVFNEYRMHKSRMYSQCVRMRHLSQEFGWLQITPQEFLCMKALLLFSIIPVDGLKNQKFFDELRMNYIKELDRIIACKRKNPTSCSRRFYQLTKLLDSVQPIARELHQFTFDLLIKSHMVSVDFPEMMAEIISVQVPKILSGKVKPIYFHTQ
In words: Antagonist activity at androgen receptor expressed in human PC3 cells assessed as reduction in DHT-induced receptor transactivation at 0.1 to 1 uM by luciferase reporter gene assay. The format is functional, cell-based. To be noted: PC-3. The gist of the method:
(§1)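 Full-length wild-type or mutant AR plasmid transiently transfected into PC-3 cells with MMTV-luc and Renilla luciferase reporters. Cells treated with DMSO vehicle or compound at 0.1 and 1 μM, alone or with 0.1 nM DHT. Luciferase read as relative luciferase units. Run in triplicate.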
Background: A reporter such as luciferase makes a cellular process visible.

Experiment [2] has as its system LNCaP. In words: Induction of apoptosis in human LNCAP cells assessed as PARP cleavage activation incubated for 24 hrs by Western blotting. The format is functional, cell-based. Put shortly: (§2)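 LNCaP cells in complete medium were exposed to DMSO or compound at 1, 2.5 and 5 μM for 24 h. Western blot measured AR, maspin, caspase-3 activation and PARP cleavage, with β-actin as loading control.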
On the technique in general: In western blotting, separated proteins are transferred to a membrane and probed.

A further experiment concerns LNCaP (Homo sapiens). In words: Effect on androgen receptor gene expression in human LNCaP cells at 1 or 2.5 uM incubated for 24 hrs by RT-PCR.
Experiment [3] relates to LNCaP. In words: Reduction in androgen receptor protein expression in human LNCAP cells incubated for 24 hrs by Western blotting. The format is functional, cell-based. The gist of the method: as §2
For the next experiment, the system named is PC-3. In words: Effect on in Maspin expression in human PC3 cells deficient in wild type androgen receptor at 2.5 uM by luciferase reporter gene assay. Format: functional, cell-based. The gist of the method: (§3)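 PC-3 cells were transfected with maspin-luc, with or without cotransfected AR. Cells were exposed to DMSO vehicle or compound at 2.5 and 5 μM. Luciferase activity was measured in triplicate.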

Experiment [4] deals with T1, Androgen receptor (Homo sapiens). Description: Antagonist activity at androgen receptor in human LNCaP cells assessed as increase in Maspin expression incubated for 24 hrs in presence of DHT by RT-PCR.
Experiment [5] shares this target. In words: Agonist activity at androgen receptor expressed in human PC3 cells assessed as stimulation of receptor transactivation at 0.1 to 1 uM by luciferase reporter gene assay. Format: functional, cell-based. To be noted: PC-3. The gist of the method:
as §1

For experiment [6], the system named is T2, Androgen receptor (Homo sapiens), P10275 [H875Y].
T2 sequence (whole entry): T1 sequence (whole entry) with H875Y
In words: Agonist activity at androgen receptor H874Y mutant expressed in human PC3 cells assessed as stimulation of receptor transactivation at 0.1 to 1 uM by luciferase reporter gene assay. Format: functional, cell-based. To be noted: PC-3. The gist of the method:
as §1

In experiment [7] the target is T1, Androgen receptor (Homo sapiens). Description: Antagonist activity at androgen receptor in human PC3 cells assessed as increase in Maspin promoter activity at 2.5 uM by luciferase reporter gene assay. To be noted: PC-3. Format: functional, cell-based. Put shortly:
as §3

For experiment [8], the system named is LNCaP. In words: Cytotoxicity against human LNCAP cells incubated for 72 hrs by MTT assay. The format is functional, cell-based. The gist of the method:
(§4)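 MTT assay run across a panel of prostate cancer cell lines.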

Experiment [9] relates to T2, Androgen receptor (Homo sapiens), P10275 [H875Y]. In words: Antagonist activity at androgen receptor H874Y mutant expressed in human PC3 cells assessed as reduction in DHT-induced receptor transactivation at 0.1 to 1 uM by luciferase reporter gene assay. The format is functional, cell-based. To be noted: PC-3. The gist of the method:
as §1

Experiment [10] addresses T1, Androgen receptor (Homo sapiens). Description: Antagonist activity at androgen receptor in human LNCaP cells assessed as reduction in DHT-induced PSA expression by luciferase reporter gene assay. Format: functional, cell-based. The gist of the method:
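LNCaP cells carrying a PSA-luc reporter were treated with compound at 1 and 2.5 μM in the presence of 1 nM DHT. Fold suppression was calculated relative to 1 nM DHT alone. Run in triplicate.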

Experiment [11] can be described thus: Cytotoxicity against human C4-2B cells incubated for 72 hrs by MTT assay. The format is functional, cell-based. To be noted: LNCaP C4-2B. The gist of the method: as §4
Background: Tetrazolium assays rely on reduction of a dye to a coloured formazan, in cell work by metabolically active cells.

With `Cc1coc2c1C(=O)C(=O)c1c-2ccc2c1CCCC2(C)C` [TANSHINONE IIA], the result in [1] and in experiment [7] was Active. Moreover, the Activity result (in the experiment on LNCaP [2]; with LNCaP [3]; in [4]; in [10]) was “Dose-dependent effect” each time. The outcome (in the experiment on LNCaP (Homo sapiens); in the experiment on PC-3; in experiment [5]; in [6]; in experiment [9]) was inactive. Further, the IC50 in the experiment on LNCaP [8] amounted to 500 nM; in experiment [11], 400 nM.

The IC50 is the concentration needed to halve the response being measured. Higher therefore signals weaker potency in that assay.
